From ChEMBL document CHEMBL2407064 (J Med Chem, 2013)
Activity calls are given as the source filed them. No cut-off for these calls is given here.

How the values were obtained:
[1] = molecular target: T1, Acetylcholine receptor; alpha1/beta1/delta/gamma (Homo sapiens) (UniProt P02708+P07510+P11230+Q07001); experiment: Agonist activity at alpha1beta1gammadelta nAChR in human TE671/RD cells assessed as stimulation of 86Rb+ ion efflux after 5 mins by liquid scintillation counting analysis; type: cell-based
Method in brief: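 Human TE671/RD cells, which natively express muscle-type α1β1γδ nAChRs, maintained at low passage (1–26) and split 1/300 weekly. 86Rb+ efflux. Agonism given as EC50 with efficacy normalized to carbamylcholine.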

Mus musculus [2] = experiment: Toxicity in BALB/cJ mouse assessed as mortality at 10 mg/kg, ip; type: organism-based; set-up: dose 10 mg/kg, route intraperitoneal; conditions: in vivo
Mus musculus [3] = experiment: Toxicity in BALB/cJ mouse assessed as sedative effect at 5 mg/kg, ip; type: organism-based; set-up: dose 5 mg/kg, route intraperitoneal; conditions: in vivo
Mus musculus [4] = experiment: Toxicity in BALB/cJ mouse assessed as occurrence of tremor at 5 mg/kg, ip; type: organism-based; set-up: dose 5 mg/kg, route intraperitoneal; conditions: in vivo
[5] = molecular target: T1, Acetylcholine receptor; alpha1/beta1/delta/gamma (Homo sapiens); experiment: Antagonist activity at alpha1beta1gammadelta nAChR in human TE671/RD cells assessed as inhibition of carbamylcholine-induced 86Rb+ ion efflux preincubated for 10 mins by liquid scintillation counting analysis; type: cell-based
Salmonella typhimurium [6] = experiment: Genotoxicity in Salmonella typhimurium TA1537 up to 3 x 10^5 uM by Ames test in presence of liver S9 fraction; type: toxicity, organism-based; conditions: salmonella enterica subsp. enterica serovar typhimurium
Salmonella typhimurium [7] = experiment: Genotoxicity in Salmonella typhimurium TA1537 up to 3 x 10^5 uM by Ames test; type: toxicity, organism-based; conditions: salmonella enterica subsp. enterica serovar typhimurium
[8] = molecular target: T2, Neuronal acetylcholine receptor; alpha3/alpha6/beta2/beta3 (Homo sapiens, UniProt P17787+P32297+Q05901+Q15825); experiment: Agonist activity at human alpha6/alpha3beta2beta3 nAChR expressed in human SHEP1 cells assessed as stimulation of 86Rb+ ion efflux after 5 mins by liquid scintillation counting analysis; type: cell-based
Mus musculus [9] = experiment: Antidepressant-like activity in BALB/cJ mouse assessed as decrease in immobility time at 1 to 10 mg/kg, ip administered 30 mins before test measured for 6 mins by forced swimming test; type: functional, organism-based
Method in brief: (§1)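 Male BALB/cJ mice, 8–10 weeks old. Drugs dissolved in water and given i.p. or orally at 10 ml/kg, 30 min before the trial. Sertraline 20 mg/kg was the positive control. Each mouse was placed in a glass cylinder with 12 cm of 23 ± 1 °C water, and immobility (floating) was timed over a 6 min trial. ANOVA with Fisher's LSD; n = 9–10/group.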

[10] = molecular target: T2, Neuronal acetylcholine receptor; alpha3/alpha6/beta2/beta3; experiment: Antagonist activity at human alpha6/alpha3beta2beta3 nAChR expressed in human SHEP1 cells assessed as inhibition of carbamylcholine-induced 86Rb+ ion efflux preincubated for 10 mins by liquid scintillation counting analysis; type: cell-based
Mus musculus [11] = experiment: Antidepressant-like activity in BALB/cJ mouse assessed as decrease in immobility time at 1 mg/kg, po administered 30 mins before test measured for 6 mins by forced swimming test; type: functional, organism-based; set-up: dose 1 mg/kg; method in brief: as §1
Mus musculus [12] = experiment: Antidepressant-like activity in BALB/cJ mouse assessed as decrease in immobility time at 1 mg/kg, ip administered 30 mins before test measured for 6 mins by forced swimming test; type: functional, organism-based; set-up: dose 1 mg/kg; method in brief: as §1
Salmonella typhimurium [13] = experiment: Genotoxicity in Salmonella typhimurium TA98 at 5 to 100 uM by Ames test; type: toxicity, organism-based; conditions: salmonella enterica subsp. enterica serovar typhimurium
Method in brief: (§2)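 Bacterial reverse mutation (Ames) test in TA98, TA100, TA1535 and TA1537 strains, with and without liver S9 metabolic activation. Test concentrations 5, 10, 50 and 100 μM.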

hERG (KCNH2) [14] = molecular target: T3, hERG (KCNH2) (Homo sapiens, UniProt Q12809); experiment: Inhibition of human ERG at 0.1 uM relative to control
Method in brief: (§3)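 Human ERG inhibition tested at three concentrations (0.1, 1 and 10 μM), expressed as percent inhibition.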

[15] = molecular target: T4, Neuronal acetylcholine receptor; alpha4/beta2 (Homo sapiens, UniProt P17787+P43681); experiment: Antagonist activity at human alpha4beta2 nACHR expressed in human SHEP1 cells assessed as inhibition of carbamylcholine-induced 86Rb+ ion efflux preincubated for 10 mins by liquid scintillation counting analysis; type: cell-based
Salmonella typhimurium [16] = experiment: Genotoxicity in Salmonella typhimurium TA1535 at 5 to 100 uM by Ames test in presence of liver S9 fraction; type: toxicity, organism-based; conditions: salmonella enterica subsp. enterica serovar typhimurium, s9, 100 µM; method in brief: as §2
CYP3A = experiment: Inhibition of CYP3A (unknown origin) at 10 uM relative to control; type: ADME; conditions: human
Method in brief: (§4)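 Inhibition of CYP1A, CYP2C9, CYP2C19, CYP2D6 and CYP3A isoforms measured in the presence of 10 μM test compound, expressed as percent inhibition.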

[17] = Chemical stability of the compound at room temperature; type: physicochemical
Salmonella typhimurium [18] = experiment: Genotoxicity in Salmonella typhimurium TA1537 at 50 to 100 uM by Ames test in presence of liver S9 fraction; type: toxicity, organism-based; conditions: salmonella enterica subsp. enterica serovar typhimurium, s9, 100 µM; method in brief: as §2
Plasma [19] = experiment: Plasma protein binding in CD-1 mouse at 10 uM; type: ADME, cell-free
Method in brief: (§5)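 Plasma protein binding measured in human and CD-1 mouse plasma at 10 μM test compound, given as percent bound.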

Caco-2 [20] = experiment: Permeability from apical to basolateral side in human Caco2 cells at pH 7.4; type: ADME, cell-based; conditions: caco-2, pH 7.4
Method in brief: (§6)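 Bidirectional Caco-2 monolayer permeability, apical-to-basolateral and basolateral-to-apical, at pH 7.4 on both sides. Run with and without the P-gp inhibitor verapamil. Apparent permeability given in cm/s.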

Salmonella typhimurium [21] = experiment: Genotoxicity in Salmonella typhimurium TA1535 at 5 to 100 uM by Ames test; type: toxicity, organism-based; conditions: salmonella enterica subsp. enterica serovar typhimurium; method in brief: as §2
Salmonella typhimurium [22] = experiment: Genotoxicity in Salmonella typhimurium TA100 at 5 to 100 uM by Ames test in presence of liver S9 fraction; type: toxicity, organism-based; conditions: salmonella enterica subsp. enterica serovar typhimurium, s9, 100 µM; method in brief: as §2
hERG (KCNH2) [23] = molecular target: T3, hERG (KCNH2); experiment: Inhibition of human ERG at 1 uM relative to control; method in brief: as §3
Salmonella typhimurium [24] = experiment: Genotoxicity in Salmonella typhimurium TA100 at 5 to 100 uM by Ames test; type: toxicity, organism-based; conditions: salmonella enterica subsp. enterica serovar typhimurium; method in brief: as §2
Plasma [25] = experiment: Plasma protein binding in human at 10 uM; type: ADME, cell-free; method in brief: as §5
[26] = Metabolic stability in human liver microsomes assessed as compound remaining at 0.1 uM after 1 hr; type: ADME, Microsome; conditions: read-out: Stability
Method in brief: (§7)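 Human or CD-1 mouse liver microsomes incubated with 0.1 μM test compound for 1 h. Percent parent compound remaining unchanged was measured.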

[27] = Metabolic stability in human hepatocytes assessed as compound remaining at 1 uM after 2 hrs; type: ADME, cell-based, Hepatocyte; conditions: read-out: Stability
Method in brief: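 Cryopreserved human hepatocytes incubated with 1 μM test compound for 2 h. Percent parent compound remaining unchanged was measured.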

CYP2C9 = CYP2C9 (Homo sapiens, UniProt P11712); experiment: Inhibition of CYP2C9 (unknown origin) at 10 uM relative to control; type: ADME; method in brief: as §4
[28] = Metabolic stability in CD-1 mouse liver microsomes assessed as compound remaining at 0.1 uM after 1 hr; type: ADME, Microsome; conditions: CD-1, liver microsomes; read-out: Stability; method in brief: as §7
Salmonella typhimurium [29] = experiment: Genotoxicity in Salmonella typhimurium TA1537 at 5 to 100 uM by Ames test; type: toxicity, organism-based; conditions: salmonella enterica subsp. enterica serovar typhimurium; method in brief: as §2
hERG (KCNH2) [30] = molecular target: T3, hERG (KCNH2); experiment: Inhibition of human ERG at 10 uM relative to control; method in brief: as §3
Salmonella typhimurium [31] = experiment: Genotoxicity in Salmonella typhimurium TA98 at 5 to 100 uM by Ames test in presence of liver S9 fraction; type: toxicity, organism-based; conditions: salmonella enterica subsp. enterica serovar typhimurium, s9, 100 µM; method in brief: as §2
Salmonella typhimurium [32] = experiment: Genotoxicity in Salmonella typhimurium TA1537 at 5 to 10 uM by Ames test in presence of liver S9 fraction; type: toxicity, organism-based; conditions: salmonella enterica subsp. enterica serovar typhimurium, s9, 10 µM
CYP2C19 = CYP2C19 (Homo sapiens, UniProt P33261); experiment: Inhibition of CYP2C19 (unknown origin) at 10 uM relative to control; type: ADME; method in brief: as §4
CYP2D6 = CYP2D6 (Homo sapiens, UniProt P10635); experiment: Inhibition of CYP2D6 (unknown origin) at 10 uM relative to control; type: ADME; method in brief: as §4
[33] = molecular target: T4, Neuronal acetylcholine receptor; alpha4/beta2; experiment: Agonist activity at human alpha4beta2 nACHR expressed in human SHEP1 cells assessed as stimulation of 86Rb+ ion efflux after 5 mins by liquid scintillation counting analysis; type: cell-based
Caco-2 [34] = experiment: Permeability from basolateral to apical side in human Caco2 cells at pH 7.4; type: ADME, cell-based; conditions: caco-2, pH 7.4; method in brief: as §6
Mus musculus [35] = experiment: Antidepressant-like activity in BALB/cJ mouse assessed as decrease in immobility time at 20 mg/kg, ip administered 30 mins before test measured for 6 mins by forced swimming test; type: functional, organism-based; set-up: dose 20 mg/kg; method in brief: as §1

T2 sequence (P17787 whole entry): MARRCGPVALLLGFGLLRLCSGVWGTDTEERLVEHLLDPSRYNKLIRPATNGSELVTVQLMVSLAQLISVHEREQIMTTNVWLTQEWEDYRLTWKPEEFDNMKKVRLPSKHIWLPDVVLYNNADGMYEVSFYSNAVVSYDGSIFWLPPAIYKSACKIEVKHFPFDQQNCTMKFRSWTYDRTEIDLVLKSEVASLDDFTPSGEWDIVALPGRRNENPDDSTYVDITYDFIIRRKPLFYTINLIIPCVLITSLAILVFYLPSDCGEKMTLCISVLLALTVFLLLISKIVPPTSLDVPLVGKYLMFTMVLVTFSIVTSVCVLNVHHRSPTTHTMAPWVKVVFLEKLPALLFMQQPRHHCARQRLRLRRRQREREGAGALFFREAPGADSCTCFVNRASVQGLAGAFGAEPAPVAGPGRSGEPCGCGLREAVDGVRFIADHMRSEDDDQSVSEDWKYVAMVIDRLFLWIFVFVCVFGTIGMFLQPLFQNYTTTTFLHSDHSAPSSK
T2 sequence (P32297 whole entry): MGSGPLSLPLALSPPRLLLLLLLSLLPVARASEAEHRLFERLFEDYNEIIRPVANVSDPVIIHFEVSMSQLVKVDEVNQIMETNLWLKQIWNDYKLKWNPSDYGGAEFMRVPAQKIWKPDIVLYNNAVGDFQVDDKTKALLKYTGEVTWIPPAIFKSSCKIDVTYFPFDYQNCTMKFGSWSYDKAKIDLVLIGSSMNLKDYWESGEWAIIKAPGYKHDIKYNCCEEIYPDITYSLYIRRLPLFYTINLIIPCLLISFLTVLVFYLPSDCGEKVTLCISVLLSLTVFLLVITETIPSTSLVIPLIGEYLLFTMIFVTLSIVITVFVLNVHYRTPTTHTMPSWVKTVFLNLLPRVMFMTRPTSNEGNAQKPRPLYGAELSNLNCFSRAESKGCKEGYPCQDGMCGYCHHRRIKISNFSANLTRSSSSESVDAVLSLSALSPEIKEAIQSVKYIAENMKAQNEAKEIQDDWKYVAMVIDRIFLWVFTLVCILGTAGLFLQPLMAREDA
T2 sequence (Q15825 whole entry): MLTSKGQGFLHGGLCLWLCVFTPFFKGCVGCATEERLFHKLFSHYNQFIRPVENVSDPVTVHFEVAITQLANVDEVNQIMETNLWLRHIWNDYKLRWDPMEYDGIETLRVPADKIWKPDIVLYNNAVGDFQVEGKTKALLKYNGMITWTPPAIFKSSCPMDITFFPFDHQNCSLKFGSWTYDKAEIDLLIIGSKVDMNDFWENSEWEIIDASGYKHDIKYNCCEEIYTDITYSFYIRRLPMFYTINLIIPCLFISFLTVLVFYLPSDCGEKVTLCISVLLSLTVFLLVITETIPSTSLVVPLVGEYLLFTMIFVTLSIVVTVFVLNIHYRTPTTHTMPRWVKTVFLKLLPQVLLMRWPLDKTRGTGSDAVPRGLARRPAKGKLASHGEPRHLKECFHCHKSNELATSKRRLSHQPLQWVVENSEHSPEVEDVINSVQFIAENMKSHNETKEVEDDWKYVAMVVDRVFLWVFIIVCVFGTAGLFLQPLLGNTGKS
T2 sequence (Q05901 whole entry): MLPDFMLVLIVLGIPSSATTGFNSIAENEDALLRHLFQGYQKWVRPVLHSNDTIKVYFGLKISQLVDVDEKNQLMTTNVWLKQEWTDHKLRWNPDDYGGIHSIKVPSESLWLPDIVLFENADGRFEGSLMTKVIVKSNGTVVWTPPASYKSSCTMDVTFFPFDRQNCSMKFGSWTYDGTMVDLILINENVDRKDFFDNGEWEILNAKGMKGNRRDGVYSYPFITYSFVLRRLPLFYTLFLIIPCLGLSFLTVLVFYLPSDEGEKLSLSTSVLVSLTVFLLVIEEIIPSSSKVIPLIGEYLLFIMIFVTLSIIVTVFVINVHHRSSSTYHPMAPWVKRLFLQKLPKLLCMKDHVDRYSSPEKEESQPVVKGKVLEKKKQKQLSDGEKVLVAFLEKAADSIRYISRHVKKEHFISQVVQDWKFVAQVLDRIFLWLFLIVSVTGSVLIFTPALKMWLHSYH
T3 sequence (Q12809 whole entry): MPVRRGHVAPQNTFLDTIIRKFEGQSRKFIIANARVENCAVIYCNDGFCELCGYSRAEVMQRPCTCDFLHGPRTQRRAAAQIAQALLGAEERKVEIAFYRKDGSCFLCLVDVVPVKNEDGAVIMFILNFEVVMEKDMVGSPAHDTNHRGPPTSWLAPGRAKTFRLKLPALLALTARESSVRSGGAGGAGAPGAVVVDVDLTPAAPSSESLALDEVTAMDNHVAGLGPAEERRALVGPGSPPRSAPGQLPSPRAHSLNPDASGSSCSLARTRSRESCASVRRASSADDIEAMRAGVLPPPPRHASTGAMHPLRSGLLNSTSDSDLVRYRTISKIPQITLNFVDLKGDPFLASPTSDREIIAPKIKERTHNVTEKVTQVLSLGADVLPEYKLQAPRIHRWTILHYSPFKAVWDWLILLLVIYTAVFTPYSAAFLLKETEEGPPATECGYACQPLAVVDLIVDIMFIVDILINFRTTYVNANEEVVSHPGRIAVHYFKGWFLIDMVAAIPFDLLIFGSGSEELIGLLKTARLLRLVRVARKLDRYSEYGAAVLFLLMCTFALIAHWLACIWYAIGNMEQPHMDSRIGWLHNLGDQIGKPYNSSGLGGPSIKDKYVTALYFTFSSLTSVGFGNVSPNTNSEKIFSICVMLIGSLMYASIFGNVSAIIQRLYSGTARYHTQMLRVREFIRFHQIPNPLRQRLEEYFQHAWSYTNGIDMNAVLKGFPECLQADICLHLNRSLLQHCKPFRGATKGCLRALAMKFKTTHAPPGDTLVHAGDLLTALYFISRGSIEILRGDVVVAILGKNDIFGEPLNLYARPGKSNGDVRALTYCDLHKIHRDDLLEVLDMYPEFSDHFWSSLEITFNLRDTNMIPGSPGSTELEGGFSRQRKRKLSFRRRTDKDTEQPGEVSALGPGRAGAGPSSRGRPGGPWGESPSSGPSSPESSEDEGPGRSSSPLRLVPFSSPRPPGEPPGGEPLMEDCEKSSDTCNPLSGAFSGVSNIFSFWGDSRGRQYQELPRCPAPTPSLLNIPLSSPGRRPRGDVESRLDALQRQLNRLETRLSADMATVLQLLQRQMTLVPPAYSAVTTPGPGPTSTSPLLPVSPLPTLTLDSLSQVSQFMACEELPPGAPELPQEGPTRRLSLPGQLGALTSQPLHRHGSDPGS
T4 sequence (P17787 whole entry): as the sequence (P17787 whole entry) above
T4 sequence (P43681 whole entry): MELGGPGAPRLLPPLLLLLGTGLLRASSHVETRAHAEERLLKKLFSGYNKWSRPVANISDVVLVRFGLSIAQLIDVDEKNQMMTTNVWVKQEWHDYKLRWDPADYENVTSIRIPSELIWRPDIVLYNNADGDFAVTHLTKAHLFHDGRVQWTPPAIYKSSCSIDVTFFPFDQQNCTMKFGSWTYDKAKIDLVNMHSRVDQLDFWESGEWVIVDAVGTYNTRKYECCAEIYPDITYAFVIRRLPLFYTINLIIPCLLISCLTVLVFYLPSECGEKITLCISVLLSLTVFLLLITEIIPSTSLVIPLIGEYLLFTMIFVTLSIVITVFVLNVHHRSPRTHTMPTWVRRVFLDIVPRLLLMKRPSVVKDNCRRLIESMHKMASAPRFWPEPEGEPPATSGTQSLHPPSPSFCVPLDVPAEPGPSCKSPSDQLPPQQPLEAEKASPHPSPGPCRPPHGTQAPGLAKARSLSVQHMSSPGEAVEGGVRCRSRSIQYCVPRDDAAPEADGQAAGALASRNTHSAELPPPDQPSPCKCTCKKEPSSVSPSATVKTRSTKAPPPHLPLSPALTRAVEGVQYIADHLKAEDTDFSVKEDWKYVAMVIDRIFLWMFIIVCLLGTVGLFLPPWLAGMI
CYP2C9, sequence (P11712 whole entry): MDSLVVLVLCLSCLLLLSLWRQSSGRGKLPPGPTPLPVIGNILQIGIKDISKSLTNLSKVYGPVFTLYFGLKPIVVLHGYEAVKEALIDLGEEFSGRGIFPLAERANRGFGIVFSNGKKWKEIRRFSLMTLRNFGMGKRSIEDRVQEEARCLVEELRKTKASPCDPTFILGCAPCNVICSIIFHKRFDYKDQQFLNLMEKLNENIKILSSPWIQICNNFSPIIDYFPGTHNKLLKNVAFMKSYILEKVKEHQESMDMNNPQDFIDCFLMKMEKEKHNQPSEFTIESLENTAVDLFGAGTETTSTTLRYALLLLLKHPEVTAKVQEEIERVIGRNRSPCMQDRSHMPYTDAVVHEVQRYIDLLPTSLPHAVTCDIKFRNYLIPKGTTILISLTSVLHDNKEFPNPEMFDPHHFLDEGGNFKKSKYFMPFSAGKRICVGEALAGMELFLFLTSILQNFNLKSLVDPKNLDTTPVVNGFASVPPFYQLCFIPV
CYP2C19, sequence (P33261 whole entry): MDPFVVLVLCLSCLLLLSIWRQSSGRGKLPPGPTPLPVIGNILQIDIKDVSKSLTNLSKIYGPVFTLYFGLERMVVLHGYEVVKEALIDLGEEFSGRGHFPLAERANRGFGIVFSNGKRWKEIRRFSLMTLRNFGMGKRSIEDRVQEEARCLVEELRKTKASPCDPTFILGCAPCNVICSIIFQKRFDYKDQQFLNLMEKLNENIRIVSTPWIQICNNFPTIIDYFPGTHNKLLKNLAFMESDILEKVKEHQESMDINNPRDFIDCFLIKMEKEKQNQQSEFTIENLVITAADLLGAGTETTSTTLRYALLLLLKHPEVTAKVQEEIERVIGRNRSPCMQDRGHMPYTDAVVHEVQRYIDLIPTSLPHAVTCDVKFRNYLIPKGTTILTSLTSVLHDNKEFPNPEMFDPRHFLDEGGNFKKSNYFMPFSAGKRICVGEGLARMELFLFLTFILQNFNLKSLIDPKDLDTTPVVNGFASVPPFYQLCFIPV

COCC[C@H]1C[C@@H]1c1cncc(OC[C@H]2CCNC2)c1.O=C(O)C(F)(F)F (single isomer, unassigned)
Activity [1]: Active | Activity (Mus musculus [2]): Toxic | Activity (Mus musculus [3]): Toxic | Activity (Mus musculus [4]): Toxic | inhibition [5]: inactive

COCC[C@H]1C[C@@H]1c1cncc(OC[C@@H]2CCCN2C)c1.O=C(O)C(O)C(O)C(=O)O
Activity (Salmonella typhimurium [6]): Non-toxic | Activity (Salmonella typhimurium [7]): Non-toxic

COCC[C@H]1C[C@@H]1c1cncc(OC[C@@H]2CCCN2)c1
EC50 [8]: 0.0515 µM | Activity (Mus musculus [9]): inactive | Activity [1]: Active | IC50 [10]: 0.223 µM | inhibition [5]: inactive

COCC[C@H]1C[C@@H]1c1cncc(OC[C@@H]2CCCN2C)c1
Activity (Mus musculus [11]): Active | Activity [1]: Active | Activity (Mus musculus [12]): Active | inhibition [5]: inactive

COCC[C@H]1C[C@@H]1c1cncc(OC[C@@H]2CCCN2C)c1.O=C(O)C(F)(F)F
EC50 [8]: 0.009 µM | Activity (Salmonella typhimurium [13]): Non-toxic | inhibition at 0.1 µM (hERG (KCNH2) [14]): 4% | IC50 [15]: 0.02 µM | Activity (Salmonella typhimurium [16]): Non-toxic | inhibition at 10 µM (CYP3A): 10% | Stability [17]: Stable | Activity (Salmonella typhimurium [18]): Toxic | PPB (Plasma [19]): 11% | permeability (Caco-2 [20]): 90.9 ×10⁻⁶ cm/s | Activity (Salmonella typhimurium [21]): Non-toxic | Activity (Salmonella typhimurium [22]): Non-toxic | IC50 [10]: 0.0239 µM | inhibition at 1 µM (hERG (KCNH2) [23]): 7% | Activity (Salmonella typhimurium [24]): Non-toxic | PPB (Plasma [25]): 31% | remaining at 1 h, 0.1 µM [26]: 103% | remaining at 2 h, 1 µM [27]: 85.7% | inhibition at 10 µM (CYP2C9): 30% | remaining at 1 h, 0.1 µM [28]: 90.1% | Activity (Salmonella typhimurium [29]): Non-toxic | inhibition at 10 µM (hERG (KCNH2) [30]): 23% | Activity (Salmonella typhimurium [31]): Non-toxic | Activity (Salmonella typhimurium [32]): Non-toxic | inhibition at 10 µM (CYP2C19): 21% | inhibition at 10 µM (CYP2D6): 44% | EC50 [33]: 0.0144 µM | permeability (Caco-2 [34]): 18.4 ×10⁻⁶ cm/s

COCC[C@H]1C[C@@H]1c1cncc(OC[C@@H]2CCN2)c1
EC50 [8]: 0.0074 µM | IC50 [10]: 0.0097 µM

CN[C@H]1CC[C@@H](c2ccc(Cl)c(Cl)c2)c2ccccc21
Activity (Mus musculus [35]): Active
